Laboratory results taken from ChEMBL document CHEMBL4513216, “Probing the Open Global Health Chemical Diversity Library for Multistage-Active Starting Points for Next-Generation Antimalarials” (ACS Infect Dis, 2020).

Assay: Toxicity liver stage against HepG2, at 10uM
Type: cell-based
Set-up: test concentration 10 uM, cell line HepG2-A16-CD81EGFP
Settings: human, HepG2-A16-CD81EGFP cells; read-out: INHIBITION
How it was run: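 Uninfected HepG2-A16-CD81EGFP cells, 3 × 10^3 per well, 1536-well, plated on prespotted compound at 10 μM final, parasite-free screening media added to match infected plates; puromycin 10 μM positive, DMSO 0.5% negative; run in parallel with 48 h PbLuc assay at 37 °C, 5% CO2; viability by CellTiter-Glo luminescence, normalized to controls.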

| SMILES | cytotoxicity at 10 µM [%] |
| --- | --- |
| CC1(C)CNC(=O)CN(C(=O)COc2ccccc2)C1 | 1.4 |
| COC1CCN(C(=O)Nc2ccccc2)CC(=O)N(C)c2ccccc21 (stereo not given) | 2.94 |
| O=C(c1nc(Cc2c[nH]c3ccccc23)no1)N1CCCCC1 | 6.04 |
| CCS(=O)(=O)N1CCc2nc(N3CCOCC3)nc(N(C)C)c2CC1 | 21.3 |
| CN1C(=O)CC2(CCN(S(=O)(=O)C3CC3)CC2)c2ccccc21 | 2.04 |
| CCCS(=O)(=O)NCC1OCCc2cn(CC3CCOCC3)nc21 (stereo not given) | -5.6 |
| CCC(C)NC(=O)Cn1c(Nc2cc(C)cc(C)c2)nc(C)cc1=O (stereo not given) | 9.91 |
| Cc1ccc2nc(C)cc(NCCNS(=O)(=O)c3cn(C)nc3C)c2c1 | 8.06 |
| O=C(CCC1CCCC1)N1CCC(c2cc3ncccc3c(O)n2)CC1 | -4.82 |
| Cc1nc(C2CCCN2C(=O)c2ccc(F)cc2)ncc1C(N)=O (stereo not given) | -7.62 |
| Cc1noc(C)c1C(=O)N1CCCC(c2c(C)c(=O)nc3n2CCC3)C1 (stereo not given) | -21.1 |
| O=C(c1cc(Br)c[nH]1)N1CCN(Cc2ccco2)CC1 | -64.2 |
| CN(Cc1ccc(F)c(F)c1)C(=O)CCc1nc(-c2nnc[nH]2)no1 | -43.6 |
| CC(C)CC(C#N)NC(=O)CCNC(=O)C(C)(C)C (stereo not given) | -3.3 |
| Cc1ccc(C(=O)NCC(C)Cn2ccnc2C)c(=O)[nH]1 (stereo not given) | -0.89 |
| CCc1nc(NC(=O)Cc2csc(-c3nnc[nH]3)n2)sc1C | -45.1 |
| CC(C)c1nc(CN(C)S(=O)(=O)c2cccs2)cs1 | -48.8 |
| CCn1cc(CN2CCCN(C(=O)C3(C)CCOCC3)CC2)cn1 | -45.4 |
| O=C(CN1C(=O)c2ccccc2CS1(=O)=O)c1ccc(Cl)cc1 | 4.17 |
| CC(=O)c1cccc(OCCCC(=O)N(C)Cc2cnc(C)s2)c1 | 14.2 |
| CC(C)(C)OC(=O)N1CCCc2ccc(NCc3ccon3)cc21 | 10.9 |
| CN(Cc1ccco1)C(=O)c1ccc(=O)n(C)c1 | -47.5 |
| CC(=O)c1ccc(-n2c(C)cn(CCS(C)(=O)=O)c2=O)cc1 | 11.5 |

| SMILES | cytotoxicity at 10 µM [%] |
| --- | --- |
| O=C(Cn1cc(-n2cccc2)cn1)NCC1CCC1 | 14.7 |
| CN(C1CCN(c2ccccn2)CC1)S(=O)(=O)N1CCOCC1 | -5.23 |
| COc1cccc(NC(=O)N2CC[C@@H]3CN(C)S(=O)(=O)[C@@H]3CC2)c1 | 7.3 |
| COCCNC(=O)[C@H]1CN(c2ncccn2)C[C@H]2OCC[C@@H]12 | -80.7 |
| O=C1CC2(CCN(Cc3ccsc3)C2)CN1c1ccc2c(c1)OCO2 (stereo not given) | -75 |
| CC(=O)N1CCC2(CC1)CCN(C(=O)c1cccc(C(F)(F)F)c1)C2 | -74.5 |
| Cc1nn(C)c2nc(N3CCC(C(O)c4ccccn4)CC3)sc12 (stereo not given) | 22.2 |
| CCc1nc(CCNS(=O)(=O)c2cccc(C(=O)N(C)CC)c2)cs1 | -36.2 |
| CCc1cnc(C)nc1NCCSc1nnc(C)n1CC | -4.19 |
| O=C(NCCN1CCCCC1=O)C1CCC(=O)N(C2CCCC2)C1 (stereo not given) | -10.8 |
| O=C(CCC(=O)N1CCNC(=O)C1c1cccc(F)c1)NC1CCCC1 (stereo not given) | 2.68 |
| COc1ccccc1OC1(C(=O)O)CCN(c2ncnc(C)c2C)CC1 | -11.2 |
| Cc1cc(N2CCCC(N(C)C)C2)n2nccc2n1 (stereo not given) | -43.4 |
| CC(CCc1ccc(O)cc1)NC1CCN(S(C)(=O)=O)CC1 (stereo not given) | 1.46 |
| CCN(C)CC(=O)N1CCCC(c2nnc(CN3CCOCC3)n2C)C1 (stereo not given) | -8.28 |
| Cc1cccc(N2CCN(CCNC(=O)C(C)n3cncn3)CC2)c1 (stereo not given) | -1.91 |
| CC(C)(C#N)C(=O)N1CCCC(c2cc(C(F)(F)F)[nH]n2)C1 (stereo not given) | -5.67 |
| CN1CCOC(CN(C(=O)CC2CCCC2)c2nccs2)C1 (stereo not given) | -3.78 |
| CC(C)NCC1OCCc2cn(C)nc21 (stereo not given) | 9.91 |
| COc1ccccc1CNC(Cc1cccs1)c1nc(C)c(C)s1 (stereo not given) | 3.89 |
| CN(C)CCOCc1cncc2c1CCN(C(=O)C1CCOCC1)C2 | -1.87 |
| c1ccc(CN2CCOC3CNCC[C@H]32)cc1 (stereo not given in full) | 6.31 |
